Test results from the EternaBench riboswitch data.

Test system: MS2 coat protein
Experiment: apparent Kd, MS2 coat protein; higher = weaker binding; RNA-MaP array; FMN 200 µM where present
Procedure, shortened: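 SNAP-549-labelled MS2 coat protein, doubled from 0.7 or 1.5 nM to 3 µM, was titrated over designs transcribed by stalled E. coli RNA polymerase on Illumina sequencing-chip clusters. Titrations were run without and then with constant ligand in 100 mM Tris-HCl pH 7.5, 80 mM KCl, 4 mM MgCl2, BSA, DTT, yeast tRNA and Tween-20. The apparent Kd is the median of filtered per-cluster fits to green signal normalised to red-channel RNA signal and control-cluster median Fmax.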

[1] = designed as: ON switch for flavin mononucleotide, no ligand
[2] = ligand present: flavin mononucleotide, designed as: ON switch for flavin mononucleotide
[3] = designed as: OFF switch for flavin mononucleotide, no ligand
[4] = ligand present: flavin mononucleotide, designed as: OFF switch for flavin mononucleotide

Sequence	apparent Kd [1]	apparent Kd [2]	apparent Kd [3]	apparent Kd [4]
UGGUACUAGGGAGGAUAUGGGAAGAUACAUGAGGAUCACCCAUGUUUAAGAAUGCCGAGAGGCAACAAGAAGGCCCUAGUACCU	532 nM	98.9 nM		
UCCUACAUCGGAGGAUAUCAUGUGUAAACAUGAGGAUCACCCAUGUCGUACGAUAGUACGGAGAUUGAGAAGGCCGAUGUAGGU	93.9 nM	17.3 nM		
CGCGAACAGUUUUACAUGAGGAUCACCCAUGUGGACUCAUGGUAGGAUAUCGGGAAGGAGGAAACCGAGAAGGGCUGGUGAGCC	312 nM	256 nM		
GUGCAACAUGAGGAUCACCCAUGUCAGGAUAUGCGAAUUUCAUCAAAAGAUGAAAUUUGCAGAAGGGACUGCAC			19 nM	22.8 nM
GGGAGACAUGAGGAUCACCCAUGUGAAAACGUGUGAGGAUAUGAAUGGAAACCAUACUGUUCAGAAGGCACUUGUC	89.7 nM	36.6 nM		
CUGGUUCUCGUAGGAUAUGUAGGAUAUGCCUACAUGAGGAUCACCCAUGUUCGCAUGGCAGAAGGACAGAAGGACGAUCACCAG	55.6 nM	15.4 nM		
AUCAGCUCGUCAGGAUAUACGUCACUGCGUCAGCAGUGUGGUAAGAUCACAUGAGGAUCACCCAUGUAGAAGGGACGAGCUGUU			13.2 nM	269 nM
AACAGUACAGGAUAUACAUGAGGAUCACCCAUGUGAAGAAUAAGUGGAGUACCACAAAGUAGAAGGGUACUGGA			26.7 nM	132 nM
GCGCACUAAGUGAGGAUAUCGAUUUCUUUAAGGAUCGAGAAGGCACAUGAGGAUCACCCAUGUUUGACGUGCGC			16.9 nM	14.5 nM
UCAGGCUUCGAGAAGGACAUGAGGAUCACCCAUGUGCGUGUGAAGCAGCCGUGAGGCUGCAUCAUGUAGGAUAUCGGAGUCUGC			82 nM	418 nM
GUACAUACAAAGUUACAUGAGGAUCACCCAUGUUUAUUGGGAAGAAGGGUAACAUUAUUAGAUAUAUAGGAUAUUUCACAAUUG	718 nM	387 nM		
UUUACAUGAGGAUCACCCAUGUCUUGAAAGAUUAGUUUUGGUGAGGAUAUACAUGAUAAAGAAUUGUAGAAGGCACUGGGUACA	258 nM	124 nM		
UUUGUAUAGCAAGGAUAUGUUUAAUUAUAGUUGCCUCAUACAUGAGGAUCACCCAUGUUUUACUUACAGAAGGUGCAAUGAUUU			316 nM	317 nM
CUAUUGAUAACAGGAUAUAUGAGUCCUACAUGAGGAUCACCCAUGUAGGUGAUCAGCCGUGAUUAGUAGAAGGGUUAUCAAUAG	12.7 nM	6.63 nM		
GGAGCAUACAUUAACAUGAGGAUCACCCAUGUCAAAAGACAUGAGGAUAUGGAUCCGAAAAGGAUCCAGAAGGCAUGGUGCUCC	173 nM	11.5 nM		
UAAUGACAUGUAGGAUAUCGAGGCCUAUGGCCUCGAGAAGGACAUGAGGAUCACCCAUGUAUUCCGAAUGAAUCAAAUAAUAAA			15.6 nM	30.8 nM
ACAUGUAAUACAGGAUAUGUUAUACAUUAAUCAAUCAGUUAUUAUGAUUAUACAGAAGGGUAUACAUGAGGAUCACCCAUGUUA			19.7 nM	26.2 nM
UCAUACAUUCGAGGAUAUCGGUGAUAACUCAAACGAGAAGGCGAUUUAAAACAUAAUGCUGUAGACAUGAGGAUCACCCAUGUA	476 nM	182 nM		
CUUGAAUAAGUGAGGAUAUACUGUUAGUAAUGAUUGUAGAAGGUACAUGAGGAUCACCCAUGUUUAUUCAUAAU			18.2 nM	18.3 nM
CUGCUCCGUGUAGGAUAUCCGGGCAACCAAUCCGGAGAAGGACAUGAGGAUCACCCAUGUAUGUUAUUAUCACGUGAAGCGUCC			23 nM	25.3 nM
AGUUGGCGAGGAUAUACAUGAGGAUCACCCAUGUGGUCCUGCGAUGGUGUCGCCCUUUGUAGAAGGCGCGGGUC			35 nM	28.1 nM
UUAAUGUGAGGAUAUCAAGAGAGAAAGAGUAAUGGUAAAUAUGAGAAGGCACAUGAGGAUCACCCAUGUUCUUC			15.9 nM	15.5 nM
AAUUCACAUGAGGAUCACCCAUGUCAGGAUAUGGUGACGCGGGUUUCGGUGCGUGUUGCCAGAAGGGACGGCUG				115 nM
